Laboratory results: ChEMBL document CHEMBL2346560, “Structure and function of a potent lipopolysaccharide-binding antimicrobial and anti-inflammatory peptide” (J Med Chem, 2013)
≈ marks a conversion by molar mass, not a printed value. Calls of active or inactive are those of the source. No cut-off for these calls is given here. Bridge positions count the residues as written; N and C are the ends. Peptide text beside a SMILES is read from it.

Experiments:
Lipopolysaccharide (LPS) = assay: Binding affinity to Escherichia coli 055:B5 lipopolysaccharide by NMR titration assay
Procedure, shortened: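 2D TOCSY NMR titration: peptide 2.5 mM in 95% H2O/TFE-d3 (6:4, v/v) with 5% D2O, pH 6.2, 25 °C, alone or with LPS from E. coli 055:B5 (2.5 mM : 1 µg and 2.5 mM : 5 µg). Readout is the ratio of amide proton peak heights, free versus LPS-bound, per residue.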

RAW264.7 [1] = assay: Antiinflammatory activity in mouse RAW264.7 cells assessed as inhibition of LPS-induced NFkappaB translocation from cytoplasm to nucleus at 20 ug/mL preincubated for 1 hr prior to LPS-challenge measured after 3 hrs by Western blotting analysis relative to LPS-treated control; type: functional
Procedure, shortened: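 RAW 264.7 cells (1 × 10^6/well) were serum-starved in RPMI-1640 for 16 h. They were pretreated with peptide (0, 5, 10, 20 µg/mL) for 1 h, then given LPS (E. coli 055:B5, 0 or 100 ng/mL) for 3 h. Cells were washed in ice-cold PBS, and cytoplasmic or nuclear fractions were blotted for TLR4, JNK, NF-κB p65 and β-actin. Control was LPS alone.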

RAW264.7 [2] = assay: Cytotoxicity against mouse RAW264.7 cells at 100 ug/mL after 24 hrs by MTT assay relative to control; type: cell-based; settings: raw264.7, 24 h
[3] = Toxicity in human RBC assessed as induction of hemolysis at 50 ug/mL after 30 mins relative to control; type: cell-based, Erythrocyte; settings: red blood cells (RBC), read-out: Activity
Procedure, shortened: (§1)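 Human red blood cells incubated with peptide. Hemoglobin release read as absorbance at 540 nm and expressed against 1% Triton X-100 as positive control.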

[4] = Toxicity in human RBC assessed as induction of hemolysis at 25 ug/mL after 30 mins relative to control; type: cell-based, Erythrocyte; settings: red blood cells (RBC), read-out: Activity; procedure, shortened: as §1
Escherichia coli [5] = assay: Bactericidal activity against Escherichia coli ATCC 25922 at 10 times MIC after 40 mins by colony counting assay (reference value: 131.7 CFU); type: functional
Escherichia coli [6] = assay: Bactericidal activity against Escherichia coli ATCC 25922 at 10 times MIC after 10 mins by colony counting assay (reference value: 58.3 CFU); type: functional
Escherichia coli [7] = assay: Bactericidal activity against Escherichia coli ATCC 25922 at 10 times MIC after 5 mins by colony counting assay (reference value: 47.7 CFU); type: functional
Escherichia coli [8] = assay: Bactericidal activity against Escherichia coli ATCC 25922 at 5 times MIC after 120 mins by colony counting assay (reference value: 1868.3 CFU); type: functional
Escherichia coli [9] = assay: Bactericidal activity against Escherichia coli ATCC 25922 at 5 times MIC after 60 mins by colony counting assay (reference value: 296 CFU); type: functional
Escherichia coli [10] = assay: Bactericidal activity against Escherichia coli ATCC 25922 at 5 times MIC after 10 mins by colony counting assay (reference value: 58.3 CFU); type: functional
Escherichia coli [11] = assay: Bactericidal activity against Escherichia coli ATCC 25922 at MIC after 60 mins by colony counting assay (reference value: 296 CFU); type: functional
Escherichia coli [12] = assay: Bactericidal activity against Escherichia coli ATCC 25922 at MIC after 40 mins by colony counting assay (reference value: 131.7 CFU); type: functional
Escherichia coli [13] = assay: Bactericidal activity against Escherichia coli ATCC 25922 at MIC after 10 mins by colony counting assay (reference value: 58.3 CFU); type: functional
Escherichia coli [14] = assay: Bactericidal activity against Escherichia coli ATCC 25922 at MIC after 5 mins by colony counting assay (reference value: 47.7 CFU); type: functional
Candida albicans [15] = assay: Antifungal activity against Candida albicans ATCC 2002 treated with MgCl2 after 16 hrs by broth dilution method; type: functional; settings: ATCC 2002, 16 h
Procedure, shortened: (§2)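 Salt sensitivity of the MIC. Peptide was tested in water, NaCl, CaCl2, MgCl2 or PBS (Na2HPO4-NaH2PO4, pH 7.4), with every salt at 150 mM. Values are means of three independent experiments, each run in duplicate.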

Bacillus subtilis [16] = assay: Antibacterial activity against Bacillus subtilis 6633 treated with MgCl2 after 16 hrs by broth dilution method; type: functional; settings: Bacillus subtilis, 6633, 16 h; procedure, shortened: as §2
Pseudomonas aeruginosa [17] = assay: Antibacterial activity against Pseudomonas aeruginosa ATCC 27853 treated with MgCl2 after 16 hrs by broth dilution method; type: functional; settings: ATCC 27853, 16 h; procedure, shortened: as §2
Bacillus subtilis [18] = assay: Antibacterial activity against Bacillus subtilis 6633 treated with CaCl2 after 16 hrs by broth dilution method; type: functional; settings: Bacillus subtilis, 6633, 16 h; procedure, shortened: as §2
Escherichia coli [19] = assay: Antibacterial activity against Escherichia coli ATCC 25922 treated with CaCl2 after 16 hrs by broth dilution method; type: functional; settings: ATCC 25922, 16 h; procedure, shortened: as §2
Candida albicans [20] = assay: Antifungal activity against Candida albicans ATCC 2002 treated with PBS after 16 hrs by broth dilution method; type: functional; settings: ATCC 2002, 16 h; procedure, shortened: as §2
Bacillus subtilis [21] = assay: Antibacterial activity against Bacillus subtilis 6633 treated with PBS after 16 hrs by broth dilution method; type: functional; settings: Bacillus subtilis, 6633, 16 h; procedure, shortened: as §2
Pseudomonas aeruginosa [22] = assay: Antibacterial activity against Pseudomonas aeruginosa ATCC 27853 treated with PBS after 16 hrs by broth dilution method; type: functional; settings: ATCC 27853, 16 h; procedure, shortened: as §2
Bacillus subtilis [23] = assay: Antibacterial activity against Bacillus subtilis 6633 treated with NaCl after 16 hrs by broth dilution method; type: functional; settings: Bacillus subtilis, 6633, 16 h; procedure, shortened: as §2
Candida albicans [24] = assay: Antifungal activity against ampicillin, benzylpencillin-resistant Candida albicans 080227710 after 16 hrs by broth dilution method; type: functional; settings: Candida albicans, 080227710, 16 h
Procedure, shortened: (§3)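 MIC read-out, reported in µg/mL with µM equivalents. Each value is the mean of three independent experiments, each run in duplicate.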

Candida albicans [25] = assay: Antifungal activity against ampicillin, benzylpencillin-resistant Candida albicans 08022821 after 16 hrs by broth dilution method; type: functional; settings: Candida albicans, 08022821, 16 h; procedure, shortened: as §3
Bacillus subtilis [26] = assay: Antibacterial activity against Bacillus subtilis 6633 after 16 hrs by broth dilution method; type: functional; settings: Bacillus subtilis, 6633, 16 h
Procedure, shortened: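 MIC determined by an earlier in-house method. Values are means of three independent experiments, each run in duplicate.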

Staphylococcus aureus = assay: Antibacterial activity against Staphylococcus aureus ATCC 2592 after 16 hrs by broth dilution method; type: functional; settings: ATCC 2592, 16 h; procedure, shortened: as §3
RAW264.7 [27] = assay: Antiinflammatory activity in mouse RAW264.7 cells assessed as inhibition of LPS-induced NO production after 24 hrs by spectrophotometric analysis; type: functional, cell-based
Procedure, shortened: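 RAW 264.7 cells (1 × 10^7) in RPMI-1640 with 10% FBS and penicillin/streptomycin were treated with peptide (2.5, 5, 10, 20 µg/mL) with or without LPS (E. coli 055:B5, 100 ng/mL) for 24 h. Medium nitrite was measured with Griess reagent at A540 against a NaNO2 standard curve. Control was LPS alone. Mean ± SEM of three separate experiments.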

Escherichia coli [28] = assay: Antibacterial activity against ampicillin, benzylpencillin-resistant Escherichia coli 08A852 after 16 hrs by broth dilution method; type: functional; settings: 08A852, 16 h; procedure, shortened: as §3
Escherichia coli [29] = assay: Antibacterial activity against ampicillin, benzylpencillin-resistant Escherichia coli 08A866 after 16 hrs by broth dilution method; type: functional; settings: 08A866, 16 h; procedure, shortened: as §3

Q: For `CC[C@H](C)[C@H](NC(=O)[C@H](Cc1cnc[nH]1)NC(=O)[C@H](CO)NC(=O)[C@@H](NC(=O)[C@@H](NC(=O)[C@@H](NC(=O)[C@@H](NC(=O)[C@H](CCCNC(=N)N)NC(=O)[C@H](CC(C)C)NC(=O)[C@H](CCCCN)NC(=O)[C@H](CCC(=O)O)NC(=O)[C@H](CCCCN)NC(=O)[C@H](CC(C)C)NC(=O)[C@H](CCCCN)NC(=O)[C@@H]1CSSC[C@H](NC(=O)[C@H](CCCCN)NC(=O)[C@@H](N)CCCNC(=N)N)C(=O)N[C@@H](CC(N)=O)C(=O)N[C@@H](Cc2ccccc2)C(=O)N[C@@H](CC(C)C)C(=O)N1)[C@@H](C)O)C(C)C)[C@@H](C)CC)[C@@H](C)O)C(=O)N[C@@H](CC(=O)O)C(=O)N[C@@H](CCCCN)C(=O)N[C@H](C(=O)N[C@@H](CC(C)C)C(=O)N[C@@H](CCCNC(=N)N)C(=O)N1CCC[C@H]1C(=O)N[C@@H](CCC(N)=O)C(=O)NCC(=O)O)C(C)C` (H-RKCNFLCKLKEKLRTVITSHIDKVLRPQG-OH; disulfide 3-7), which Activity (Lipopolysaccharide (LPS)) is on record?
A: Active

Q: And the inhibition at 20 µg/mL (RAW264.7 [1])?
A: 74%

Q: What about the Activity (RAW264.7 [2]) of the same molecule?
A: 3.3%

Q: And the hemolysis at 0.5 h, 50 ug/mL [3]?
A: 5.5%

Q: What about the hemolysis at 0.5 h, 25 ug/mL [4] of the same molecule?
A: 3.5%

Q: And the CFU (Escherichia coli [5])?
A: 0

Q: And the CFU (Escherichia coli [6])?
A: 0

Q: What about the CFU (Escherichia coli [7]) of the same molecule?
A: 11.3

Q: And the CFU (Escherichia coli [8])?
A: 0

Q: What about the CFU (Escherichia coli [9]) of the same molecule?
A: 0

Q: And the CFU (Escherichia coli [10])?
A: 10

Q: What about the CFU (Escherichia coli [11]) of the same molecule?
A: 0

Q: What about the CFU (Escherichia coli [12]) of the same molecule?
A: 0

Q: And the CFU (Escherichia coli [13])?
A: 23.7

Q: What about the CFU (Escherichia coli [14]) of the same molecule?
A: 37.3

Q: What about the MIC (Candida albicans [15]) of the same molecule?
A: 2.35 µg/mL (≈ 0.686 µM)

Q: And the MIC (Bacillus subtilis [16])?
A: 75 µg/mL (≈ 21.9 µM)

Q: What about the MIC (Pseudomonas aeruginosa [17]) of the same molecule?
A: 18.8 µg/mL (≈ 5.48 µM)

Q: And the MIC (Bacillus subtilis [18])?
A: 75 µg/mL (≈ 21.9 µM)

Q: And the MIC (Escherichia coli [19])?
A: 2.35 µg/mL (≈ 0.686 µM)

Q: And the MIC (Candida albicans [20])?
A: 2.35 µg/mL (≈ 0.686 µM)

Q: And the MIC (Bacillus subtilis [21])?
A: > 100 µg/mL

Q: And the MIC (Pseudomonas aeruginosa [22])?
A: 9.38 µg/mL (≈ 2.74 µM)

Q: What about the MIC (Bacillus subtilis [23]) of the same molecule?
A: 75 µg/mL (≈ 21.9 µM)

Q: And the MIC (Candida albicans [24])?
A: 5.48 µM (≈ 18.8 µg/mL)

Q: And the MIC (Candida albicans [25])?
A: 2.74 µM (≈ 9.38 µg/mL)

Q: And the MIC (Bacillus subtilis [26])?
A: > 100 µg/mL

Q: What about the MIC (Staphylococcus aureus) of the same molecule?
A: 2.74 µM (≈ 9.38 µg/mL)

Q: And the inhibition (RAW264.7 [27])?
A: Dose-dependent effect

Q: What about the MIC (Escherichia coli [28]) of the same molecule?
A: 1.37 µM (≈ 4.69 µg/mL)

Q: And the MIC (Escherichia coli [29])?
A: 2.74 µM (≈ 9.38 µg/mL)
